Measurements gathered from unrelated publications.
Lines come from different studies, so protocols differ.

| SMILES | method | matrix | time | pH | measurement | value |
| --- | --- | --- | --- | --- | --- | --- |
| Cc1c(C(=O)NN2CCCCC2)nc(-c2ccc(Cl)cc2Cl)n1-c1ccc(OCCCF)cc1 | shake flask | aqueous buffer | – | pH 7.4 | logD | 5.3 |
| CC(C)C[C@@H]1NC(=O)[C@@H]2CSSC[C@@H](C(=O)NCC(N)=O)NC(=O)[C@H](Cc3ccccc3)NC(=O)CNC(=O)[C@H](CC(N)=O)NC(=O)[C@@H]3CCCN3C(=O)CNC(=O)[C@@H]3CSSC[C@H](NC(=O)[C@H](CO)NC(=O)[C@H]([C@@H](C)O)NC(=O)[C@@H]4CCCN4C(=O)[C@H](C)NC(=O)[C@H](Cc4c[nH]c5ccccc45)NC(=O)[C@H](CC(=O)O)NC(=O)CNC(=O)[C@H](CCCNC(=N)N)NC(=O)CNC(=O)[C@H](CCC(N)=O)NC(=O)[C@@H]4CCCN4C(=O)[C@@H](NC(=O)CNC(=O)c4ccc(F)cc4)CSSC[C@H](NC(=O)CNC(=O)[C@H](C)NC1=O)C(=O)N[C@@H](C(C)C)C(=O)N3)C(=O)N[C@@H](CO)C(=O)N[C@@H](CCC(N)=O)C(=O)N[C@@H](CC(=O)O)C(=O)N[C@@H](CO)C(=O)N[C@@H](CC(=O)O)C(=O)N2 | shake flask | PBS | – | pH 7.4 | logD | -1.68 |
| Clc1ccc(COc2cc(OC[C@@H]3CCCN3)cnc2Cl)cn1 | shake flask | aqueous buffer | – | pH 7.4 | logD | 1.9 |
| O=c1c(O)c(NCc2ccccc2)c1=O | shake flask | aqueous buffer | 1 h | pH 7.4 | logD | -1.4 |
| C=CC1=C(C)C2=Cc3c(C=C)c(C)c4[n]3[Fe]([Cl])[n]3c(c(C)c(CCC(=O)O)c3=CC3=NC(=C4)C(C)=C3CCC(=O)O)=CC1=N2 | shake flask | aqueous buffer | – | pH 9 | logD | 0.463 |
| Cc1c(C(=O)NN2CCCCC2)nc(-c2ccc(Cl)cc2Cl)n1-c1ccc(OCCCC(F)(F)F)cc1 | shake flask | aqueous buffer | – | pH 7.4 | logD | > 5.5 |
| COc1cc(C(=O)N2CC[C@@H](O)[C@@H](N)C2)cc2nc(-c3cc4ccccc4n3CC3CC3)n(C)c12 | HPLC | – | – | pH 7.4 | chromatographic logD | 3.7 |
| CN1CCC[C@H]1COc1cnc(Cl)c(OCc2ccc(Cl)nc2)c1 | shake flask | aqueous buffer | – | pH 7.4 | logD | 2.2 |
| O=C(O)CN1CCC(Oc2ccc([C@H]3CC[C@]4(CC3)OOC3(O4)C4CC5CC(C4)CC3C5)cc2)CC1 (stereo partly drawn) | HPLC | – | – | pH 7.4 | chromatographic logD | 3 to 3.3 |
